This is a sample that favours compounds with a hit; in the whole collection about 2% have one here.
zfTRPN1 agonist = zebrafish TRPN1 (NompC) channel agonism; HEK293 zebrafish TRPN1-YFP, Fluo-8 calcium fluorescence; 100% = response to 87 µM carbachol; activation, % at 3 µM; actives 0.18% (n = 220,000); AID 1424;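 active means activation above its plate's cutoff, the mean activation of test wells on that plate plus 3 SD, cut at about 19% in these data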;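 further: 0% = DMSO alone and 100% = 87 µM carbachol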
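Material – zebrafish TRPN1-YFP in HEK293 cells · Doses – 3 µM single point · Schedule – dye 1 h 37 °C plus 30 min RT · Signal – Fluo-8 calcium fluorescence, excitation 470-495 nm, emission 515-575 nm · Read-out – % activation versus carbachol response · Control set – carbachol high, DMSO low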
CRFR2-BP antag = antagonists of CRF-binding protein/CRF-R2 receptor complex; actives 0.59% (n = 350,000); AID 588475; inhibition, % at 11.8 µM; HEK293 CRF-R2/CRF-BP, CRF-induced calcium fluorescence;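 active means inhibition of the ligand-induced calcium signal above about 50% at the single tested concentration, limit read from the data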
TRPML3 ag = agonists of human TRPML3 channel | Q8TDD5 | HEK293 TRPML3-YFP, Fluo-8 calcium fluorescence; 100% = the carbachol control signal | activation, % at 3 µM | actives 0.29% (n = 220,000) | AID 1448;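 active means activation above its plate's cutoff, the mean activation of the plate's test wells plus 3 SD, cut at about 12% in these data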;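 further: 0% = DMSO only wells and 100% = carbachol wells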
Target sequence (Q8TDD5 whole entry, looked up): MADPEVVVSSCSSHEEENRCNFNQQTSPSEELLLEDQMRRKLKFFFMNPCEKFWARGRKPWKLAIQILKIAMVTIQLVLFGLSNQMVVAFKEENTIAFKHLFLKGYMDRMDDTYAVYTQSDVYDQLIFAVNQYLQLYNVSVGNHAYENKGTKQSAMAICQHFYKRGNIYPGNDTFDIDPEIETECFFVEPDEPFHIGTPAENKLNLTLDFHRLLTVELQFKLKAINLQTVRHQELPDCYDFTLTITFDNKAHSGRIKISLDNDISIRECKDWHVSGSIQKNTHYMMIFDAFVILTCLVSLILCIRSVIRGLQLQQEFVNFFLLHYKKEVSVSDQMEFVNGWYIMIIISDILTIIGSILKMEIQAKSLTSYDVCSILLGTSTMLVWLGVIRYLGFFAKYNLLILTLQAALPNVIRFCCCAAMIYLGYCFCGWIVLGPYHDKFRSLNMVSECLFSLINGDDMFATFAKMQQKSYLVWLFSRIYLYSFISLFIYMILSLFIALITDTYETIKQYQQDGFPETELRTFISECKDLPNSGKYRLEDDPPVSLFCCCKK
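Test system: HEK293 cells stably carrying human TRPML3-YFP; Doses: single dose, 3 µM final nominal compound, 0.3% DMSO final; Schedule: dye loading 1 h 37 °C then 30 min ambient, 125 s read; Technique: Fluo-8 calcium fluorescence; Benchmarks: high control carbachol 87 µM, low control DMSO.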
GPR7 antag = human neuropeptides B/W receptor 1 antagonism; P48145; GPR7-expressing cells, fluorescence antagonist assay; inhibition, % at 4.4 µM; actives 1.1% (n = 290,000); in the data active means inhibition above about 16%, passing the limit was not always enough;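 further: cells stimulated with the agonist NPW; 0% = agonist with vehicle and 100% = vehicle without agonist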
CRFBP-R2 agonist = CRF-BP/CRF-R2 complex agonism; AID 588473; actives 0.46% (n = 350,000); HEK293 CRF-R2/CRF-BP, calcium dye fluorescence (FLIPR); percent of saturating CRF peptide response; activation, % at 13.2 µM;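 active means activation of at least 50%, plus an integration ratio under a set limit after plate pattern correction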;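 further: plate controls were neutral control wells without compound for no effect and CRF at EC100 for full effect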
Numbers without * were called inactive; . = no result given.

SMILES | zfTRPN1 agonist | CRFR2-BP antag | TRPML3 ag | GPR7 antag | CRFBP-R2 agonist
O=C(NC(=S)N1CCN(c2ccc(F)cc2)CC1)c1cccs1 | -1.2 | 50.5* | 0.3 | 8.4 | 0.9
COc1ccc(NS(=O)(=O)c2ccc(O)c(NC(=O)c3cc4c(C)nn(-c5ccc(F)cc5)c4s3)c2)cc1 | -0.3 | -76.6 | 0.3 | -4.3 | 93.0*
O=C(Nc1ccc(Cl)c(Cl)c1)Nc1ccccc1C(=O)O | -0.2 | 58.9* | 0.7 | -13.1 | -1.3
Cc1cc(S(=O)(=O)N2CCCc3ccccc32)ccc1-n1cnnn1 | . | 16.2 | . | -13.2 | 0.7
CCN1/C(=C/c2ccc3ccccc3[n+]2CCCS(=O)(=O)[O-])C=Cc2cc(C)ccc21 | . | -8.3 | . | 2.0 | 2.0
CN(C)c1ncnc2c1NC1=C(S2)C(=NCCCC(=O)O)CC(C)(C)C1 | -0.2 | 51.9* | 0.7 | -8.0 | 3.8
C=CCOc1nc2c(c(=O)n(Cc3ccc(Cl)c(Cl)c3)c(=O)n2C)n1C | 0.9 | 50.6* | 0.8 | -9.9 | -1.6
CCn1cc(/C=C(\NC(=O)c2ccccc2OC)C(=O)N2CCN(C)CC2)c2ccccc21 | . | 2.7 | . | -7.5 | -1.2
Cc1cc(NC(=O)c2cccs2)ncc1NC(=O)C(C)C | . | 15.9 | . | -8.8 | 5.7
CCOC(=O)c1cc(S(=O)(=O)Nc2ccc(F)cc2F)cn1C | . | 71.7* | . | -7.9 | -0.3
CCC(=O)Nc1nnc(Sc2ccc(N(C)C)cc2)s1 | -0.5 | -26.4 | 0.6 | 1.3 | 0.8
Cc1nn(-c2ccccc2)c(C)c1NC(=O)COC(=O)c1ccccc1OC(F)F | . | 57.5* | . | -0.5 | 1.4
Cc1csc(=Nc2ccccc2)n1Cc1ccco1 | -1.5 | 53.4* | -1.3 | -9.4 | -11.7
O=c1[nH]c(=O)n(-c2ccc(F)cc2)c2c1C(C(F)(F)F)(C(F)(F)F)N=C(c1ccc(F)cc1)N2 | 1.2 | 66.5* | 1.4 | -5.8 | 29.6
CC(C)n1cc(/C=C/c2cc[n+](C)cc2)c2ccccc21 | . | -41.9 | . | 3.5 | 58.2*
O=C(CCn1nc(-c2ccccc2)ccc1=O)N1CCOCC1 | 0.9 | 120.2* | 1.1 | -11.5 | -1.9
COc1ccccc1C(=O)N/N=C/c1ccc2c(c1)OCO2 | . | 8.8 | . | 5.6 | -0.7
COc1cccc(C2CC(c3cccs3)=NN2C(=O)c2ccco2)c1O (configuration not stated) | . | 67.2* | . | -11.4 | -1.1
O=C(c1noc2c1CSc1ccccc1-2)N1CCN(c2ccc(Cl)cc2)CC1 | . | -4.7 | . | -2.1 | 1.6
Cc1cccc(CSc2ccc3nnc(-c4cccs4)n3n2)c1 | -1.0 | 63.3* | 0.2 | -11.8 | 2.7
Cc1nc(N2CCN(C(=O)c3cnccn3)CC2)c2c3c(sc2n1)CC(C(C)(C)C)CC3 (configuration not stated) | . | 6.4 | . | -1.5 | -0.7
C[C@@H]1CN([C@@H](C)CO)C(=O)c2cc(C#CC(C)(C)O)cnc2O[C@@H]1CN(C)C(=O)c1ccccc1F | . | 0.4 | . | . | 0.6
O=C(C1CCCCCC1)N1CC[C@@H](N2CCC(O)CC2)[C@H](O)C1 | . | 6.6 | . | -12.0 | -0.6
CCCCc1nc2ccccc2c(NC(=O)CN(CC)CC)c1CCC | -1.2 | 97.6* | 0.0 | 8.4 | 0.5
CC(C)(C)c1ccc(Cn2c(=N)n(CC(O)c3ccco3)c3ccccc32)cc1 (configuration not stated) | 5.0 | -33.5 | 1.4 | 23.6* | 0.7
SMILES | zfTRPN1 agonist | CRFR2-BP antag | TRPML3 ag | GPR7 antag | CRFBP-R2 agonist
CC(C)c1ccc(CN(C(=O)c2ccco2)C2CCS(=O)(=O)C2)cc1 (configuration not stated) | . | 9.8 | . | 3.7 | 0.0
COc1ccc(-c2c(C)nn3c(N4CCCCCC4)cc(C)nc23)cc1OC | . | 55.6* | . | -12.4 | -1.7
CC1CCCN(S(=O)(=O)c2cnc[nH]2)C1 (configuration not stated) | . | -4.7 | . | -6.5 | -0.5
CCOC(=O)c1ccc(NC(=O)c2nc(S(=O)(=O)Cc3ccccc3)ncc2Cl)cc1 | . | 29.9 | . | 21.7 | 0.1
CC1=CC(C)(C)N(C(=O)CSc2nnc(N)s2)c2ccccc21 | -0.6 | -26.2 | 0.2 | -3.7 | 53.1*
Fc1ccc(CSc2ccc3nnc(-c4cccs4)n3n2)cc1 | -0.4 | 1.9 | 0.6 | -5.1 | 2.2
COc1ccccc1N=Cc1c(C)[nH]n(-c2ccc(C)cc2C)c1=O | 2.3 | 4.7 | 0.3 | -15.0 | 0.7
CCOC(=O)c1sc(-c2ccc(F)cc2)cc1NC(=O)Nc1ccccc1OC | 1.2 | -93.2 | 0.5 | -7.7 | 89.2*
COc1ccc2c(C)cc(SCn3nnc4ccccc4c3=O)nc2c1 | -0.7 | 53.3* | 1.1 | -7.5 | 2.6
NC(=O)C1=C[C@H](c2ccc(Br)cc2)C[C@H](OCc2ccc(CO)cc2)O1 | -0.3 | 11.9 | 1.3 | -7.2 | -0.6
Cc1noc(C)c1S(=O)(=O)N(CC(=O)NC(C)c1ccccc1)c1ccc(C(C)C)cc1 (configuration not stated) | . | 0.4 | . | 3.7 | 1.6
CC(=O)N1N=C(c2ccc(Cl)cc2)CC1c1ccc([N+](=O)[O-])cc1 (configuration not stated) | . | -2.6 | . | 6.2 | 3.2
O=C(CSc1ccc2c(c1)OCCO2)NCc1ccccc1 | -0.9 | -1.6 | 0.2 | 2.4 | -1.4
C=CCn1cc(/C=C/c2cc[n+](C)cc2)c2ccccc21 | . | -45.1 | . | -16.1 | 77.1*
O=C(Nc1csc([N+](=O)[O-])c1)Nc1c(Cl)cccc1Cl | 6.3 | -6.2 | 1.2 | 11.1 | -4.2
O=C(Nc1cccc(S(=O)(=O)N2CCCCC2)c1)c1ccccc1NS(=O)(=O)c1ccc(F)cc1 | 1.0 | 85.0* | 1.6 | -3.2 | 63.7*
CC1(O)CC(c2ccc(Cl)cc2)=NN1C(=O)c1ccc([N+](=O)[O-])cc1 (configuration not stated) | 1.1 | 99.5* | 0.3 | -4.1 | 73.5*
COc1ccc(CN2CCC(CO)(CCOc3ccccc3)CC2)cc1C | 1.3 | 87.5* | 2.1 | -1.9 | 2.8
CCc1ccc(N2C(=O)C3NN=C(C(=O)OCc4ccccc4)C3C2=O)cc1 (configuration not stated) | -0.1 | -7.8 | 0.7 | -3.9 | -2.1
COc1cc(C[C@H](C)[C@H](C)Cc2ccc3c(c2)OCO3)ccc1O | . | 58.8* | . | . | -0.5
COc1cccc(CN2CCC(n3nccc3NC(=O)CCCc3ccccc3)CC2)c1 | . | -3.9 | . | -3.8 | 0.9
CCN(CC)c1ccc2cc(C(=O)Nc3ccccn3)c(=O)oc2c1 | 1.7 | -206.0 | 0.1 | 8.7 | 262.6*

Source: PubChem (several laboratories)
